The source of these data is ChEMBL document CHEMBL4513216, “Probing the Open Global Health Chemical Diversity Library for Multistage-Active Starting Points for Next-Generation Antimalarials” (ACS Infect Dis, 2020).

Structures are written as SMILES.

A short description of the series: Toxicity liver stage against HepG2, at 10uM. The class given is cell-based. More on the design: test concentration 10 uM, cell line HepG2-A16-CD81EGFP. Particulars: human, HepG2-A16-CD81EGFP cells; read-out: INHIBITION
The method in brief:
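Uninfected HepG2-A16-CD81EGFP cells, 3 × 10^3 per well, 1536-well, plated on prespotted compound at 10 μM final, parasite-free screening media added to match infected plates; puromycin 10 μM positive, DMSO 0.5% negative; run in parallel with 48 h PbLuc assay at 37 °C, 5% CO2; viability by CellTiter-Glo luminescence, normalized to controls.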
Regarding `COc1ccc(-c2c[nH]c([C@@H]3COCCN3)n2)cc1`, the cytotoxicity at 10 µM is -4.84%.

Regarding `N#Cc1ccc(C(=O)N2CCCSCC2CN2CCCC2)cc1` (stereo unspecified), the cytotoxicity at 10 µM came to 10.1%.

Regarding `Cn1nc(CNC(=O)c2ccc3c(c2)OCO3)c2c1CCOC2`, the cytotoxicity at 10 µM is -1.82%.

As for `O=C1CCC2(CCCN(C(=O)c3ccco3)CC2)N1` (stereo unspecified), the cytotoxicity at 10 µM is 3.17%.

For the molecule `Cc1ccc(CN2C[C@H]3CN(CC4CCN(C)CC4)C(=O)[C@H]3C2)s1`, the cytotoxicity at 10 µM is 2.5%.

Turning to `O=C1C[C@H]2[C@H](CCN2C(=O)c2cc[nH]n2)N1Cc1cccnc1`, the cytotoxicity at 10 µM amounted to 3.03%.

In the case of `Cc1cnc(N2CCC3(CC2)CCN(c2cncnc2)C3=O)nc1`, the cytotoxicity at 10 µM is -13%.

Turning to `CCN1CC2(CC1=O)CN(C(C)=O)CCN(S(=O)(=O)CC)C2` (stereo unspecified), the cytotoxicity at 10 µM was -2.02%.

Take `CN(C)S(=O)(=O)N1C[C@H]2CCC[C@@]2(COCC2CCOCC2)C1`: the cytotoxicity at 10 µM came out at 7.45%.

Turning to `Cc1nn(CC(=O)Nc2ccon2)c(C)c1Br`, the cytotoxicity at 10 µM was determined as 9.62%.

For the molecule `Cc1ccccc1C(=O)NC(C)c1cnn(C)c1` (stereo unspecified), the cytotoxicity at 10 µM amounted to 15.7%.

On to `CCn1nc(C)c2nnn(CC(=O)Nc3ccccc3F)c(=O)c21`, for which the cytotoxicity at 10 µM was 5.37%.

Turning to `CSc1nnc(C2CCN(C(=O)N3CCOCC3)CC2)n1C(C)C`, the cytotoxicity at 10 µM was 3.8%.

Take `CS(=O)(=O)NC1(CCc2ccc(NC(=O)C3CC3)nc2)CCCCC1`: the cytotoxicity at 10 µM came to 6.56%.

Turning to `CC(=O)N1CCC(CCc2ccnc(Nc3ccccn3)c2)CC1`, the cytotoxicity at 10 µM was found to be 5.57%.

As to `Cc1ccc(Nc2nccc(C3CCN(C(=O)CO)C3)n2)nc1` (stereo unspecified), the cytotoxicity at 10 µM is -2.56%.

As to `CS(=O)(=O)N1CC2(CCN(C3CCCCC3)C2)Cc2ccccc21` (stereo unspecified), the cytotoxicity at 10 µM worked out at 3.38%.

As for `O=S1(=O)NCC2(CCCN(Cc3cccnc3)C2)Oc2ncccc21` (stereo unspecified), the cytotoxicity at 10 µM amounted to 6.28%.

For the molecule `O=C(c1ccc(Oc2cccnc2)cc1)N1CCN(CCO)CC1`, the cytotoxicity at 10 µM was -41.5%.

For the molecule `CNC(=O)CN(C)C(=O)c1ccc(-c2nc(C)cs2)cc1`, the cytotoxicity at 10 µM is -7.77%.

On to `Cc1cccc(COc2ccc(C(C)NC(=O)CNC(N)=O)cc2)c1` (stereo unspecified), for which the cytotoxicity at 10 µM is -20.9%.

In the case of `CCCNC(=O)c1cnc2n1CCCC2`, the cytotoxicity at 10 µM is -3.19%.

`CNC(=O)COC(=O)c1cccc(-n2ccc(C(F)(F)F)n2)c1`: the cytotoxicity at 10 µM is -39.5%.

As to `CC(=O)N1Cc2ccccc2C[C@H]1C(=O)N(C)Cc1ccccn1`, the cytotoxicity at 10 µM came out at 6.17%.

As to `CN(Cc1c(F)cccc1Cl)C(=O)c1cnn(CCN2CCCCC2)c1`, the cytotoxicity at 10 µM is -19.1%.

For `CN(Cc1ccc(Cl)cc1)C(=O)Nc1cnn(CC(N)=O)c1`, the cytotoxicity at 10 µM is -17.6%.

For `CC(=O)NCC(=O)NC1CCc2nccn2C1` (stereo unspecified), the cytotoxicity at 10 µM was -6.99%.

Take `Cc1ccc(OCC(=O)NC2CC2)nc1`: the cytotoxicity at 10 µM came out at 4.06%.

Take `Cn1nc(Br)c2c(NCCCS(N)(=O)=O)ncnc21`: the cytotoxicity at 10 µM turned out to be 16.4%.

With `CS(=O)(=O)CCC(=O)N(CCc1cccc(F)c1)C1CC1`, the cytotoxicity at 10 µM is -5.82%.

For `COc1cc(CNC2CCN(c3ccccc3)C2)cc(OC)c1OC` (stereo unspecified), the cytotoxicity at 10 µM was found to be 3.96%.

Turning to `O=S(=O)(NCc1ccc(S(=O)(=O)N2CCCC2)s1)c1ccc(Cl)c(Cl)c1`, the cytotoxicity at 10 µM was -41.8%.

Turning to `O=S(=O)(CC1CCOCC1)NCc1ncc(-c2ccccc2)o1`, the cytotoxicity at 10 µM is -12.6%.

For the molecule `CCc1cnc(CNC(=O)N2CCCC(c3ncc[nH]3)C2)s1` (stereo unspecified), the cytotoxicity at 10 µM worked out at 8.2%.

In the case of `COCCN1CCC(CNC(=O)C2(NC(C)=O)CCCCC2)CC1`, the cytotoxicity at 10 µM came to 5.46%.

On to `CC1CCN(C(CNC(=O)CCn2cccn2)c2cccs2)CC1` (stereo unspecified), for which the cytotoxicity at 10 µM came out at 13.5%.

Take `Cc1ccc2nc(C3CCCN3Cc3csc(C)n3)[nH]c2c1` (stereo unspecified): the cytotoxicity at 10 µM is 1.58%.

As for `CCCN(Cc1ccc(C(=O)NCC2COCCO2)c(=O)[nH]1)C1CC1` (stereo unspecified), the cytotoxicity at 10 µM is -15.3%.

Regarding `CCc1cnc(C)nc1NC(C)C(=O)Nc1cc(F)ccc1C` (stereo unspecified), the cytotoxicity at 10 µM is -0.682%.

With `FC(F)(F)c1cccc(OC2CCN(Cc3ccccn3)CC2)c1`, the cytotoxicity at 10 µM was -0.609%.

Consider `CN(Cc1ccccc1-n1cccn1)C[C@@H]1CCCN2CCCC[C@H]12`, for which the cytotoxicity at 10 µM was -8.2%.

With `O=C(NCC1CCN(Cc2cc3ccccc3[nH]2)C1)c1ccsc1` (stereo unspecified), the cytotoxicity at 10 µM worked out at 15.6%.

Regarding `CC(=O)N1CCCn2nc(CNS(=O)(=O)N(C)C(C)C)cc2C1`, the cytotoxicity at 10 µM came to 3.54%.

As to `CCC[C@H]1CN(c2nccc(OC)n2)C[C@@H]1NC(=O)C1CCOCC1`, the cytotoxicity at 10 µM is -142%.

With `CCc1nnc(CN(CC)C(=O)CCc2scnc2C)o1`, the cytotoxicity at 10 µM is 7.22%.

As for `Cn1c(-c2ccc(F)cc2)cn2cc(C(=O)N3CC[C@@H](O)C3)nc2c1=O`, the cytotoxicity at 10 µM was determined as 11.1%.

With `CCOCc1nc2c(c(NC(CC)c3ccnn3C)n1)CCNCC2` (stereo unspecified), the cytotoxicity at 10 µM is -5.53%.

With `Cc1nc(C2CCN(C(=O)c3ccc(Cl)s3)CC2)cc(=O)[nH]1`, the cytotoxicity at 10 µM was -0.243%.

Regarding `CCn1cc(CNC(=O)CCc2nnc(-c3ccc(C)s3)o2)cn1`, the cytotoxicity at 10 µM is -2.83%.

Consider `CCCN1CC2(CCN(C)CC2)CC1C(=O)NCCn1nc(C)nc1C` (stereo unspecified), for which the cytotoxicity at 10 µM turned out to be 2.7%.

Regarding `CN(c1ccc(C(=O)NCCCN2CCCC2)c(Cl)c1)S(C)(=O)=O`, the cytotoxicity at 10 µM is -10%.

Regarding `CN1CCCCC1Cc1nc(Cc2cccc(F)c2)no1` (stereo unspecified), the cytotoxicity at 10 µM was -148%.

As to `COc1cc(F)ccc1C(C(=O)O)N(C)CCN1CCCC1` (stereo unspecified), the cytotoxicity at 10 µM was -13.4%.

Turning to `COc1cccc2c1OCC(C(=O)N(C)CCCc1cnn(C)c1)C2` (stereo unspecified), the cytotoxicity at 10 µM is -2.98%.

Take `Cc1ncccc1Oc1nccnc1C1CCN(C(C)C)CC1`: the cytotoxicity at 10 µM is -6.05%.

With `O=C(c1n[nH]c(=O)c2ccccc12)N1CCCCC1c1ccn[nH]1` (stereo unspecified), the cytotoxicity at 10 µM is -0.285%.

For `Cc1cnn(CC2CCCN2Cc2nnc(-c3ccccc3)o2)c1` (stereo unspecified), the cytotoxicity at 10 µM was -9.86%.

As to `Cc1n[nH]c(C2CN(C(=O)CCc3cscn3)CCO2)n1` (stereo unspecified), the cytotoxicity at 10 µM was -4.34%.

Consider `Cc1nc(C)n(CC2CCCN2Cc2cc(-c3cccs3)on2)n1` (stereo unspecified), for which the cytotoxicity at 10 µM is -0.367%.

Regarding `CCOc1ncccc1CNC(=O)N1CCCC1c1ccsc1` (stereo unspecified), the cytotoxicity at 10 µM is -7.69%.

For the molecule `Cc1ccc(CN2CCC(NC(=O)c3scnc3C)CC2)cc1`, the cytotoxicity at 10 µM was -4.1%.

Consider `CC(C)c1ncc2c(n1)CN(CCCc1nc3ccccc3o1)CC2`, for which the cytotoxicity at 10 µM is -13.2%.

For the molecule `c1ccc(OCCN2CCCCC2Cn2cncn2)cc1` (stereo unspecified), the cytotoxicity at 10 µM was -15.7%.

Consider `c1csc(-c2nc(CN3CCOC(Cn4cncn4)C3)cs2)c1` (stereo unspecified), for which the cytotoxicity at 10 µM is -3.91%.

With `Cc1csc(N2CCN(CC(=O)Nc3nncs3)CC2C)n1` (stereo unspecified), the cytotoxicity at 10 µM was -7.44%.

With `CN(CCO)CC1COCCN1C(=O)C1CCCCC1` (stereo unspecified), the cytotoxicity at 10 µM is -4.52%.

Turning to `Cc1noc(C)c1CN1C[C@@H]2CN(C(=O)c3cnccn3)C[C@@H]2C1`, the cytotoxicity at 10 µM was -1.86%.

Consider `Cc1noc(C)c1CN1CCC2(CC1)CCN(C(=O)c1cscn1)C2`, for which the cytotoxicity at 10 µM amounted to 1.21%.

`CCS(=O)(=O)N1CCC2(CC1)CC1(CCN(CCOC)CC1)C(=O)N2C`: the cytotoxicity at 10 µM stood at 0.503%.

Consider `Cc1nc(CN2CC[C@H]3[C@H]2CCN3c2nncs2)cs1`, for which the cytotoxicity at 10 µM turned out to be 5.2%.

Take `COC1C[C@@H]2CN(C(=O)c3cccc4c3OCCO4)C[C@@H]2C1` (stereo partly specified): the cytotoxicity at 10 µM is 7.77%.
